A short description of series [1]: Antioxidant activity assessed as inhibition of superoxide radical anion generation at 200 uM after 5 mins in presence of NBT and NADH relative to control. Format: physicochemical.
Series [2] has as its target T1, NAD-dependent protein deacetylase sirtuin-1 (Homo sapiens, UniProt Q96EB6).
T1 sequence (Q96EB6 whole entry): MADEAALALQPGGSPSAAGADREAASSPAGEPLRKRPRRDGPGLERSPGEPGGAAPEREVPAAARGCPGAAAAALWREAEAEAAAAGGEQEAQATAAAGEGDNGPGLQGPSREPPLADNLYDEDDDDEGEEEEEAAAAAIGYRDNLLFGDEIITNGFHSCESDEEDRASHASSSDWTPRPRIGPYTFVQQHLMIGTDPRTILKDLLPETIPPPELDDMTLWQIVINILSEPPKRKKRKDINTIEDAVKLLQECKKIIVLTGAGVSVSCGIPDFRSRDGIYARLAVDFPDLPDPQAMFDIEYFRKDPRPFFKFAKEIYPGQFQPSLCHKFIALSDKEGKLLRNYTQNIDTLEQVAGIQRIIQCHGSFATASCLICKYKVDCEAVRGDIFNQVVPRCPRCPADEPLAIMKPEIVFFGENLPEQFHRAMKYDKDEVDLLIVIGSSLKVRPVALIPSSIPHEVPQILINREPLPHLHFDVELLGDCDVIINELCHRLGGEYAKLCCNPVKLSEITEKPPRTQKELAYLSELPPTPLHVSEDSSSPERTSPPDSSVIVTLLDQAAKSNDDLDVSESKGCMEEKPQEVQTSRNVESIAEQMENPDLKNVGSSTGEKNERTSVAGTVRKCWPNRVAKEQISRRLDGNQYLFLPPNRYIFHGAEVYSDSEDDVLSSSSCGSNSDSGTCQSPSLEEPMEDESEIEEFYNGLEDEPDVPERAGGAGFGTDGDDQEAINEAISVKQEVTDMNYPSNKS
Briefly: Inhibition of human His6 or GST-tagged SIRT1 using H2N-HK-(Nepsilon-acetyl-lysine)-LM-COOH as substrate after 10 mins by HPLC analysis.

The target of series [3] is T2, NAD-dependent protein deacetylase sirtuin-3, mitochondrial (Homo sapiens, UniProt Q9NTG7).
T2 sequence (Q9NTG7 whole entry): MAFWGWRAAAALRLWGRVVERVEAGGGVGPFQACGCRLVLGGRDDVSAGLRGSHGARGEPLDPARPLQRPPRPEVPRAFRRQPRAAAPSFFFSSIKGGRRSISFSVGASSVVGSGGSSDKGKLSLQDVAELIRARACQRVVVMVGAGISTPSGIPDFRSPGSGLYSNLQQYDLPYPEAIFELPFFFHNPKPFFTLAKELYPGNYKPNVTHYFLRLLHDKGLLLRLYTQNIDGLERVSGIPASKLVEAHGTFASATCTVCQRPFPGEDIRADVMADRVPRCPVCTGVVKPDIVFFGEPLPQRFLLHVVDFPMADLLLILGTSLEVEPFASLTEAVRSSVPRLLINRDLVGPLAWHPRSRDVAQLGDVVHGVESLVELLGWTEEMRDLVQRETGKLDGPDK
The series can be described thus: Inhibition of human His6-tagged SIRT3 using H2N-HK-(Nepsilon-acetyl-lysine)-LM-COOH as substrate after 8 mins by HPLC analysis.

The target of series [4] is T3, NAD-dependent protein deacetylase sirtuin-2 (Homo sapiens, UniProt Q8IXJ6).
T3 sequence (Q8IXJ6 whole entry): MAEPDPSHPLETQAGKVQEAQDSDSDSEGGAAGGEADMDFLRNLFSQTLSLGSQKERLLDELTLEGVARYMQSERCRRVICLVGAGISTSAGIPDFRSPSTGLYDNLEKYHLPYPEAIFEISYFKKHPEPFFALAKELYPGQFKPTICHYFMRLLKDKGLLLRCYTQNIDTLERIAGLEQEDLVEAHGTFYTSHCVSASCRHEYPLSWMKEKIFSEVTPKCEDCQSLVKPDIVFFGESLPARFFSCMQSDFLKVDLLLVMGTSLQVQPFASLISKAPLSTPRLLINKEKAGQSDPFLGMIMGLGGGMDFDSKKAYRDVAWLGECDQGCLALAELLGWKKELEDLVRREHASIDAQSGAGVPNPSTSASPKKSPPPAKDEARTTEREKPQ
Briefly: Inhibition of human His6-tagged SIRT2 using H2N-HK-(Nepsilon-acetyl-lysine)-LM-COOH as substrate after 10 mins by HPLC analysis.

Series [5] is described as follows: Stability of the compound assessed as Streptomyces griseus pronase-mediated degradation by measuring compound remaining at 160 uM after 60 mins by HPLC analysis. The class given is ADME. The settings on record: read-out: Stability. The method in brief: (§1)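 Compound incubated with pronase (broad-specificity protease mixture), percent compound remaining followed over time up to 60 min; a control peptide incubated under the same condition.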

Series [6] deals with NAD-dependent protein deacylase sirtuin-5, mitochondrial (Homo sapiens, UniProt Q9NXA8). The series can be described thus: Inhibition of human SIRT5 using CH3CONH-AR-(Nepsilon-succinyl-lysine)-ST-CONH2 as substrate after 5 mins by HPLC analysis.
Chain of NAD-dependent protein deacylase sirtuin-5, mitochondrial (Q9NXA8 whole entry): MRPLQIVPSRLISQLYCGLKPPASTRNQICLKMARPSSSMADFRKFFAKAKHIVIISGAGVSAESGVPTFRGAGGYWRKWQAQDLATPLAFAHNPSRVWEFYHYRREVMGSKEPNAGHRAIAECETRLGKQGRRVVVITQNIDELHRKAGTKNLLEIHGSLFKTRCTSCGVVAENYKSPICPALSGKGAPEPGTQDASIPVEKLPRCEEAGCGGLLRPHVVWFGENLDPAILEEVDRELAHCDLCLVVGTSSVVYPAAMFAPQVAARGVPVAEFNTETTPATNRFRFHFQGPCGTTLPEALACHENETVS
The target in series [7] is NAD-dependent protein deacylase sirtuin-6 (Homo sapiens, UniProt Q8N6T7). Briefly: Inhibition of human SIRT6 using H2N-EALPK-(Nepsilon-myristoyl-lysine)-TGGPQ-CONH2 as substrate after 12 mins by HPLC analysis.
Chain of NAD-dependent protein deacylase sirtuin-6 (Q8N6T7 whole entry): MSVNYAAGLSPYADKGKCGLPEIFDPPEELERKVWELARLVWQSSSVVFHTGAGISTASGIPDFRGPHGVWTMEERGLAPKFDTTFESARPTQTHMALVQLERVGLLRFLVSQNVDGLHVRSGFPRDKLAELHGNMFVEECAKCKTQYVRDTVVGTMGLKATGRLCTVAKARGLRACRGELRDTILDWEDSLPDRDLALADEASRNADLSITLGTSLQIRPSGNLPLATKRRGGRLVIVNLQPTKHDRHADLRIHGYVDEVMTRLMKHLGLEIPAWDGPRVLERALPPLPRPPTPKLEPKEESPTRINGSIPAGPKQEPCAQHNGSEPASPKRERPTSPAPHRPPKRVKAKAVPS
The nature of series [8]: Stability of the compound assessed as Streptomyces griseus pronase-mediated degradation at 160 uM measured within 3 mins by HPLC analysis. The note with it: 0.05 h. Format: ADME. The method in brief: as §1

From ChEMBL document CHEMBL3600344, “Novel thiourea-based sirtuin inhibitory warheads” (Bioorg Med Chem Lett, 2015) come the findings set out here.

The structures appear in SMILES notation. Peptide text beside a SMILES is read from it.

Take `CC(=O)NCCCC[C@H](NC(=O)[C@H](CCCCNC(C)=S)NC(=O)[C@H](CCCCNC(C)=O)NC(C)=O)C(N)=O`: the “inhibition (INH)” value in series [1] stood at 6%.

As for `CC(=O)NCCCC[C@H](NC(=O)[C@H](CCCCNC(N)=S)NC(=O)[C@H](CCCCNC(C)=O)NC(C)=O)C(N)=O`, the IC50 (usually the concentration that inhibits the measured activity by half) in series [2] was 49.9 µM; in series [3] it was 5.4 µM; in series [4], 30.4 µM. Consider `CNC(=S)NCCCC[C@H](NC(=O)[C@H](CCCCNC(C)=O)NC(C)=O)C(=O)N[C@@H](CCCCNC(C)=O)C(N)=O`, for which the figures for the IC50 in series [2], in series [3] and in series [4] were 5.6 µM, 2.2 µM and 1.65 µM, respectively. Also, in series [1], the “inhibition (INH)” value came out at 50%. In series [5], the remaining at 1 h, 160 µM was found to be 88%. In turn, `CC(=O)NCCCC[C@H](NC(=O)[C@H](CCCCNC(=S)Nc1ccccc1)NC(=O)[C@H](CCCCNC(C)=O)NC(C)=O)C(N)=O` displayed a 50% inhibitory concentration (IC50) in series [2] of 62.9 µM. As to `CC(=O)NCCCC[C@H](NC(=O)[C@H](CCCCNC(=S)NCC(=O)O)NC(=O)[C@H](CCCCNC(C)=O)NC(C)=O)C(N)=O`, in series [6], the IC50 is > 100 µM. For the molecule `CC(=O)NCCCC[C@H](NC(=O)[C@H](CCCCNC(=S)NCCC(=O)O)NC(=O)[C@H](CCCCNC(C)=O)NC(C)=O)C(N)=O`, the IC50 in series [6] worked out at 5 µM; in series [7] it was 2400 µM.

Consider `CC(=O)NCCCC[C@H](NC(=O)[C@H](CCCCNC(=S)NCCCC(=O)O)NC(=O)[C@H](CCCCNC(C)=O)NC(C)=O)C(N)=O`, for which the IC50 in series [6] is > 100 µM.

For the molecule `CSCC[C@H](NC(=O)[C@H](CC(C)C)NC(=O)[C@H](CCCCNC(C)=O)NC(=O)[C@H](CCCCN)NC(=O)[C@@H](N)Cc1cnc[nH]1)C(=O)O` (H-HKK(Ac)LM-OH), in series [8], the Stability result is on record as “Unstable”.
